In paper PMC5458759 (Genes & Development, 2017):

Tests used:
ER^LRR [1] = assay: Gel filtration assay with ER^LRR; format: binding, Arabidopsis; conditions: 10 mM Bis-Tris pH 6.0, 100 mM NaCl; incubated 30 min at 4°C
How it was run: (§1)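 LRR ectodomains were expressed in High Five insect cells by baculovirus at 22°C; for complexes, the ERf and TMM viruses were added together. Protein was purified from the supernatant by Ni-NTA and then size exclusion. Receptor and EPF-family peptide were mixed, held 30 min at 4°C, then run on Superdex 200 in 10 mM Bis-Tris pH 6.0, 100 mM NaCl. Fractions were analysed by SDS-PAGE with Coomassie staining.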

ERL1^LRR–TMM^LRR complex [2] = assay: Gel filtration assay with ERL1^LRR–TMM^LRR complex; format: binding, Arabidopsis; conditions: 10 mM Bis-Tris pH 6.0, 100 mM NaCl; incubated 30 min at 4°C
How it was run: as §1

ERL1^LRR [3] = assay: Gel filtration assay with ERL1^LRR; format: binding, Arabidopsis; conditions: 10 mM Bis-Tris pH 6.0, 100 mM NaCl; incubated 30 min at 4°C
How it was run: as §1

ER^LRR–TMM^LRR complex [4] = assay: Gel filtration assay with ER^LRR–TMM^LRR complex; format: binding, Arabidopsis; conditions: 10 mM Bis-Tris pH 6.0, 100 mM NaCl; incubated 30 min at 4°C
How it was run: as §1

ERL1^LRR [5] = assay: Pull-down assay with 6xHis-tagged ERL1^LRR; format: binding, Arabidopsis; conditions: Ni resin, SDS-PAGE, Coomassie blue; without TMM^LRR
How it was run: (§2)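 Purified C-terminal 6xHis-tagged receptor LRR, from High Five cells, was mixed with excess EPF-family peptide and Ni resin for 30 min on ice. The resin was washed four times in 25 mM Tris pH 8.0, 250 mM NaCl, 15 mM imidazole, then heated 5 min at 100°C in SDS loading buffer. Bound protein was detected by SDS-PAGE with Coomassie staining.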

ER^LRR [6] = assay: Pull-down assay with 6xHis-tagged ER^LRR; format: binding, Arabidopsis; conditions: Ni resin, SDS-PAGE, Coomassie blue; without TMM^LRR
How it was run: as §2

ERL2^LRR = assay: Pull-down assay with 6xHis-tagged ERL2^LRR; format: binding, Arabidopsis; conditions: Ni resin, SDS-PAGE, Coomassie blue; without TMM^LRR
How it was run: as §2

[7] = target: ERL1^LRR–TMM^LRR complex (Arabidopsis thaliana) (UniProt C0LGW6); assay: ITC
[8] = target: T1, TMM^LRR, extracellular LRR domain of TOO MANY MOUTHS (TMM) (Arabidopsis thaliana, UniProt Q9SSD1 47-470); assay: crystal structure
T1 sequence: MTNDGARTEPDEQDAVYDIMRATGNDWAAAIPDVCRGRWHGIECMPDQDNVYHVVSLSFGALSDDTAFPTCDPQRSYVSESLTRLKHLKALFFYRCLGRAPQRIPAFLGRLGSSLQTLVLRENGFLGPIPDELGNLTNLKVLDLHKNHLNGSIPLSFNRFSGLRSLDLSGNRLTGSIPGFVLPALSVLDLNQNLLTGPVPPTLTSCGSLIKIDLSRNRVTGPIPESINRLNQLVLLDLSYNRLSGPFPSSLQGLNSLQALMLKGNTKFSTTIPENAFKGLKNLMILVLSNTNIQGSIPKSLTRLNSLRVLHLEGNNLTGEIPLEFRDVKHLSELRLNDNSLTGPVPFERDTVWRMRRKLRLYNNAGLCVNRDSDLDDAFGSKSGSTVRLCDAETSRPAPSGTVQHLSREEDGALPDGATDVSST

ER^LRR–TMM^LRR complex [9] = target: T2, ER^LRR–TMM^LRR complex (Arabidopsis thaliana, UniProt Q42371;Q9SSD1); assay: SEC
T2 sequence 1: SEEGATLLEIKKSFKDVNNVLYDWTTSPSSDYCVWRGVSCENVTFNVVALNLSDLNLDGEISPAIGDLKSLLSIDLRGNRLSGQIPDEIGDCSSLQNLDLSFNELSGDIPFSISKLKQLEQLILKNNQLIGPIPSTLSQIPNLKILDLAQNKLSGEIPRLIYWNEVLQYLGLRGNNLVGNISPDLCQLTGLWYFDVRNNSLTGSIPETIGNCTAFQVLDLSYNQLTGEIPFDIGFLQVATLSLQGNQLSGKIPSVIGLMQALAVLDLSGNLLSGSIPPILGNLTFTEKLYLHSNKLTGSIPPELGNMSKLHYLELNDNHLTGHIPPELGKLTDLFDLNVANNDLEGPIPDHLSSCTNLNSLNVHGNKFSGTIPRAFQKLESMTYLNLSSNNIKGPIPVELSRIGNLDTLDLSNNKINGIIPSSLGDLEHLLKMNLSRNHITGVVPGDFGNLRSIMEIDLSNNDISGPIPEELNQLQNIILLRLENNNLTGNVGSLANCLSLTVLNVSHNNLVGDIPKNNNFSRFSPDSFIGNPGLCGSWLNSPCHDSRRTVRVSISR
T2 sequence 2: T1 sequence

[10] = target: T3, ERL2^LRR, extracellular LRR domain of ERL2 (Arabidopsis thaliana, UniProt Q6XAT2 28-580); assay: pull-down
T3 sequence: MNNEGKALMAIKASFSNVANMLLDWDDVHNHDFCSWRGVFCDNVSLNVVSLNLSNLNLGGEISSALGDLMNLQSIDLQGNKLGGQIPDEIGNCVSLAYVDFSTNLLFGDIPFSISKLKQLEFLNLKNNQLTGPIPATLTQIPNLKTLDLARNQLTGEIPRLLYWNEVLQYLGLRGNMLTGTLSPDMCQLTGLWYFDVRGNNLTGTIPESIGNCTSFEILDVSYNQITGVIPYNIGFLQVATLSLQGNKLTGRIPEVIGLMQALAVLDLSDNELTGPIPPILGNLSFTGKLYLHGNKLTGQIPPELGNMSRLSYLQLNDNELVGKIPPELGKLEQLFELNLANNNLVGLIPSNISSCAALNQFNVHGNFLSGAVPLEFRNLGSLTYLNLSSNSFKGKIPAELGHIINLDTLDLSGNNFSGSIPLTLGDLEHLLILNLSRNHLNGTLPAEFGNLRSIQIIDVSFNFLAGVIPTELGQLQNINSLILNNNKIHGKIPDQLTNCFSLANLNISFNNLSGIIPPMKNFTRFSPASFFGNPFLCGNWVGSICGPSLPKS

[11] = target: T4, ER^LRR, extracellular LRR domain of ERECTA (ER) (Arabidopsis thaliana, UniProt Q42371 24-580); assay: pull-down
T4 sequence: T2 sequence 1

ERL1^LRR–TMM^LRR complex [12] = target: T5, ERL1^LRR–TMM^LRR complex (Arabidopsis thaliana, UniProt C0LGW6;Q9SSD1); assay: ITC
T5 sequence 1: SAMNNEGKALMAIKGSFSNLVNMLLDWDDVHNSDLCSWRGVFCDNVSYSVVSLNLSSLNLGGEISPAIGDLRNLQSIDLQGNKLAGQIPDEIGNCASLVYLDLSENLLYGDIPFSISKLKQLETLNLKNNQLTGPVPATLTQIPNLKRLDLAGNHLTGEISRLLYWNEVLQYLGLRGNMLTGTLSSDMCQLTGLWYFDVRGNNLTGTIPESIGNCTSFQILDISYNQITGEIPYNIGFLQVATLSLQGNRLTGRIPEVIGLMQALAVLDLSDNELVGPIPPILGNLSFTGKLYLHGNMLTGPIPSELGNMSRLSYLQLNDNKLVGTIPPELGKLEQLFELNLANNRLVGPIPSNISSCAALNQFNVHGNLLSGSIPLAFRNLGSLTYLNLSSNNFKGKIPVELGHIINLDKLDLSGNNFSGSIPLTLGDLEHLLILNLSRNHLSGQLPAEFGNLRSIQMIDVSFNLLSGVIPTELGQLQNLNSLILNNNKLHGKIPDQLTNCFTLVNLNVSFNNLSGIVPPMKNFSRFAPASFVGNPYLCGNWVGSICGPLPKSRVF
T5 sequence 2: T1 sequence

ER^LRR–TMM^LRR complex [13] = target: T2, ER^LRR–TMM^LRR complex; assay: pull-down

Molecule: EPF1: cysteine-rich EPF family peptide, residues 53–104, expressed in High Five insect cells (AGSRLPDCSHACGSCSPCRLVMVSFVCASVEEAETCPMAYKCMCNNKSYPVP)
- interaction with ER^LRR alone in gel filtration (ER^LRR [1]): no binding
- interaction with ERL1^LRR–TMM^LRR in gel filtration (comigration) (ERL1^LRR–TMM^LRR complex [2]): strong interaction
- interaction with ERL1^LRR alone in gel filtration (ERL1^LRR [3]): no binding
- interaction with ER^LRR–TMM^LRR in gel filtration (comigration) (ER^LRR–TMM^LRR complex [4]): strong interaction

Molecule: EPF2: cysteine-rich EPF family peptide, residues 69–120, expressed in insect cells (TGSSLPDCSYACGACSPCKRVMISFECSVAESCSVIYRCTCRGRYYHVPSRA)
- interaction with ER^LRR alone in gel filtration (ER^LRR [1]): no binding
- interaction with ERL1^LRR–TMM^LRR in gel filtration (comigration) (ERL1^LRR–TMM^LRR complex [2]): strong interaction
- interaction with ERL1^LRR alone in gel filtration (ERL1^LRR [3]): no binding
- interaction with ERL1^LRR in pull-down (ERL1^LRR [5]): none of the three ERf proteins displayed interaction
- interaction with ER^LRR–TMM^LRR in gel filtration (comigration) (ER^LRR–TMM^LRR complex [4]): strong interaction
- interaction with ER^LRR in pull-down (ER^LRR [6]): none of the three ERf proteins displayed interaction
- interaction with ERL2^LRR in pull-down (ERL2^LRR): none of the three ERf proteins displayed interaction

Molecule: EPFL4–EPF1, swapped EPFL4 mutant with the apical loop region of EPF1 (peptide)
- Kd [7]: 420 nM

Molecule: EPFL6: EPF family growth regulatory peptide, residues 106–156 (LGSSPPRCSSKCGRCTPCKPVHVPVPPGTPVTAEYYPEAWRCKCGNKLYMP)
- interaction with ERL1^LRR in pull-down (ERL1^LRR [5]): sufficient for interaction
- interaction with ER^LRR in pull-down (ER^LRR [6]): sufficient for interaction
- interaction with ERL2^LRR in pull-down (ERL2^LRR): sufficient for interaction

B1: … PATTERNING FACTOR 1 (EPF1) peptide, residues 53–104 (peptide)
chain: AGSRLPDCSHACGSCSPCRLVMVSFVCASVEEAETCPMAYKCMCNNKSYPVP
- binding result [8]: binds
- binding result (ER^LRR–TMM^LRR complex [9]): binds

B2: EPFL4 (CHALLAH-LIKE2, CLL2) peptide, residues 59–109 (peptide)
chain: PGSSPPTCRSKCGKCQPCKPVHVPIQPGLSMPLEYYPEAWRCKCGNKLFMP
- binding result [10]: binds
- binding result [11]: binds
- Kd (ERL1^LRR–TMM^LRR complex [12]): 1300 nM

B3: … PATTERNING FACTOR 2 (EPF2) peptide, residues 69–120 (peptide)
chain: TGSSLPDCSYACGACSPCKRVMISFECSVAESCSVIYRCTCRGRYYHVPSRA
- binding result [8]: binds
- binding result (ER^LRR–TMM^LRR complex [9]): binds

B4: EPF2-6xHis (C-terminally His-tagged EPF2) (peptide)
chain: B3 chain
- binding result (ER^LRR–TMM^LRR complex [13]): binds
